In brackets after ≈: the same amount, converted by molar mass. Read-outs that look alike come from different tables or passages of the source.

The values that follow come from paper PMC12542962 (Science Advances, 2025).

The test system of assay [1] is CRKP. As to the kind of experiment: Time-dependent killing assay. It counts as cell-based, K. pneumoniae. The conditions noted are these: TINA 20 μg/ml or imipenem 8 μg/ml alone, 24 hours.
The test system of assay [2] is CRKP. Nature of the assay: Resistance development assay, 20 passages. As to conditions: Klebsiella pneumoniae. The format is cell-based, K. pneumoniae. The method, boiled down: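 Log-phase CRKP clinical isolate diluted in LB broth containing imipenem, with or without test compound, and cultured at 37°C for serial passaging.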
Assay [3] concerns CRKP. As to the kind of experiment: Lethal CRKP pneumonia model, survival. The format is in vivo, BALB/c mice. As to conditions: single dose; TINA 10 mg/kg, imipenem 8 mg/kg, or 10 + 8 mg/kg; n = 10. The method, boiled down: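 Female BALB/c mice (n = 10 per group) infected with 5 × 10^7 CFU CRKP. Thirty minutes later they were treated with PBS, test compound 10 mg/kg, imipenem 8 mg/kg, or test compound plus imipenem (10 + 8 mg/kg) as a single or double dose. Survival was followed for 7 days postinfection and cumulative survival calculated.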

Assay [4] has as its system CRKP, CRE, and CRAB. As to the kind of experiment: Acute pneumonia models, blood indicators, histology and inflammation. The format is in vivo, BALB/c mice. As to conditions: TINA 10 mg/kg or imipenem 8 mg/kg, single dose.

For orientation: MIC means the lowest concentration that inhibits growth of the organism. For `C[C@@H](O)[C@H]1C(=O)N2C(C(=O)O)=C(SCCN=CN)C[C@H]12` [Imipenem, imipenem], the “change in bacteria counts, monotherapy” value in assay [1] was “increased by two orders of magnitude in bacteria counts”. Besides, the results for the MIC in assay [2] (read-out: MIC after 20 passages) and in assay [2] (read-out: MIC before passaging) were 2050 µg/mL (≈ 6.84 mM) and 64 µg/mL (≈ 0.214 mM), respectively. The “survival rate at dpi 7” value in assay [3] came out at 30%. In addition, in assay [4], the “effect of monotherapy on live bacteria in the lungs” value is listed as “mere effects on eliminating live bacteria in the lungs”.
